# Test results from ChEMBL document CHEMBL1811913, “Trimethoxy-chalcone derivatives inhibit growth of Leishmania braziliensis: synthesis, biological evaluation, molecular modeling and structure-activity relationship (SAR)” (Bioorg Med Chem, 2011).
# pIC50: −log10 of the molar value. Calls of active or inactive are those of the source. The calls are words filed in the database; no cut-off is given here.
# How the values were obtained:
# [1] = Selectivity index, ratio of CC50 for african green monkey Vero cells to IC50 for promastigotes form of Leishmania braziliensis MHOM/BR/75/M2904; assay type: functional
# Leishmania braziliensis [2] = assay: Antileishmanial activity against promastigotes form of Leishmania braziliensis MHOM/BR/75/M2904 after 72 hrs; assay type: functional; conditions: MHOM/BR/75/M2904, 72 h
# Method in brief: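 5.0 × 10^6 promastigotes/mL were exposed to 500, 100, 50, 25, 10, 5 and 1 (DMSO ≤1% final) at 28 °C for 72 h, and living parasites were counted in a Neubauer chamber. IC50 came from linear regression, mean ± standard error of three independent experiments.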
# [3] = Cytotoxicity against african green monkey Vero cells after 72 hrs; assay type: cell-based; conditions: chlorocebus sabaeus
# Leishmania braziliensis [4] = assay: Antileishmanial activity against promastigotes form of Leishmania braziliensis MHOM/BR/75/M2904 at 50 uM after 72 hrs; assay type: functional
# Vero = assay: Cytotoxicity against african green monkey Vero cells at 50 uM after 72 hrs; assay type: cell-based; conditions: chlorocebus sabaeus
# [5] = molecular target: T1, Nitric oxide synthase, inducible (Mus musculus) (UniProt P29477); assay: Inhibition of iNOS-mediated LPS-induced nitric oxide production in mouse RAW264.7 cells; assay type: cell-based
# T1 sequence (whole entry): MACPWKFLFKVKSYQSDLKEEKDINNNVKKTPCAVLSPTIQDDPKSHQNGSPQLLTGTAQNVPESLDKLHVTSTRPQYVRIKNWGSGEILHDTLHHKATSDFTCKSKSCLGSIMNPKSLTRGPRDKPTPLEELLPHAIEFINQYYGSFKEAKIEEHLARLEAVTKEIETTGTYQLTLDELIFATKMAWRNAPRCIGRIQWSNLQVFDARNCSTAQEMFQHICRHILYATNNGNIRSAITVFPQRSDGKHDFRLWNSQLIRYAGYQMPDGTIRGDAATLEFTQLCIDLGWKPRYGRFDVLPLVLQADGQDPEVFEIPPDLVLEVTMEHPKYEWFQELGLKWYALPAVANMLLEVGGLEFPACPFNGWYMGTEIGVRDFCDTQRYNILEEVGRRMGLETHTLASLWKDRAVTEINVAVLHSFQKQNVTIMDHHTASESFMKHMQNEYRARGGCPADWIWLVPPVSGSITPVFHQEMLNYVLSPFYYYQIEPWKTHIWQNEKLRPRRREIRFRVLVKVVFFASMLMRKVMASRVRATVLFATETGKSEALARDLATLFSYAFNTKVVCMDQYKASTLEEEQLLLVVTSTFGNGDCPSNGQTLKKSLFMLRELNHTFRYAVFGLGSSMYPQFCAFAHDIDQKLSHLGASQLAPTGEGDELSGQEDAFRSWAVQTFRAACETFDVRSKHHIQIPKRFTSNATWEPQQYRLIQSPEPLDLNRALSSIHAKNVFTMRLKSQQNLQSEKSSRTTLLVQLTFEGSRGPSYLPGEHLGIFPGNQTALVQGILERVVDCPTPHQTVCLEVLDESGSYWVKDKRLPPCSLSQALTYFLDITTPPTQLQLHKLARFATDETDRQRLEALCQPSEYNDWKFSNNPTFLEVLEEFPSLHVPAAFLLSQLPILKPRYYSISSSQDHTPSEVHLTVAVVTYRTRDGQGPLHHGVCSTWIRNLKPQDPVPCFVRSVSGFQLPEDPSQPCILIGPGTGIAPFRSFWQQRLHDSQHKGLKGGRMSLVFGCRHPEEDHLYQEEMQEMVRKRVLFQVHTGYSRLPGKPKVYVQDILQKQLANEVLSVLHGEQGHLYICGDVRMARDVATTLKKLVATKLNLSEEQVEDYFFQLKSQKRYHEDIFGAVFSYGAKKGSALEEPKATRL
structure (smiles),measurement,setting,value
COc1cc(OC)c(C(=O)/C=C/c2cccc(Cl)c2)cc1OC,Ratio CC50/IC50,[1],24.8
same,pIC50,Leishmania braziliensis [2],4.81
same,CC50 at 72 h,[3],382 µM
N=C(N)c1ccc(OCCCCCOc2ccc(C(=N)N)cc2)cc1 [PENTAMIDINE],pIC50,Leishmania braziliensis [2],5.22
COc1cc(OC)c(C(=O)/C=C/c2ccc(Cl)c(Cl)c2)cc1OC,Ratio CC50/IC50,[1],6.1
same,pIC50,Leishmania braziliensis [2],3.83
same,CC50 at 72 h,[3],906 µM
COc1cc(O)c(C(=O)/C=C/c2cccc(Cl)c2)c(OC)c1,Ratio CC50/IC50,[1],1.8
same,pIC50,Leishmania braziliensis [2],3.71
same,CC50 at 72 h,[3],341 µM
COc1cc(OC)c(C(=O)/C=C/c2ccccc2Cl)cc1OC,inhibition,Leishmania braziliensis [4],inactive
same,Activity,Vero,Non-toxic
COc1cccc(/C=C/C(=O)c2cc(OC)c(OC)cc2OC)c1,Ratio CC50/IC50,[1],21.1
same,pIC50,Leishmania braziliensis [2],4.85
same,CC50 at 72 h,[3],295 µM
COc1cc(OC)c(C(=O)/C=C/c2ccc(Cl)cc2)cc1OC,Ratio CC50/IC50,[1],9.4
same,pIC50,Leishmania braziliensis [2],4.53
same,CC50 at 72 h,[3],279 µM
COc1cc(OC)c(C(=O)/C=C/c2ccccc2Cl)c(OC)c1,inhibition,[5],Active
COc1cc(OC)c(C(=O)/C=C/c2ccccc2)cc1OC,Ratio CC50/IC50,[1],30.6
same,pIC50,Leishmania braziliensis [2],4.89
same,CC50 at 72 h,[3],392 µM
COc1cc(OC)c(C(=O)/C=C/c2ccc3c(c2)OCO3)c(OC)c1,inhibition,Leishmania braziliensis [4],inactive
same,Activity,Vero,Non-toxic
